From ChEMBL document CHEMBL2401626 (J Med Chem, 2013) come the findings set out here.

pIC50: −log10 of the molar value. The source made the active and inactive calls. The rule behind the calls is not given here.

Series [1] concerns the target T1, Amyloid-beta precursor protein (Homo sapiens, UniProt P05067). The note with it: at 20 µM.
The nature of series [2]: Antioxidant activity assessed as trolox equivalent of AAPH radical scavenging activity at 10 uM preincubated for 10 mins followed by AAPH challenge measured every min for 120 mins by ORAC-FL assay. The format is functional. The gist of the method:
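Test compound and fluorescein (70 nM final) in 75 mM phosphate buffer pH 7.4, preincubated 10 min at 37 °C, then AAPH (40 mM solution) added. Fluorescence read every minute for 120 min (ex 485/em 520 nm). Curves normalized to buffer blank. […] Triplicate wells, at least three independent runs.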

The target of series [3] is T1, Amyloid-beta precursor protein.
The nature of series [4]: Permeability of the compound at 100 ug/mL after 10 hrs by PAMPA. The conditions noted are these: read-out: permeability. It is filed as ADME. The gist of the method:
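PAMPA-BBB: filter coated with porcine brain lipid in dodecane (20 mg/mL); acceptor is PBS/EtOH 7:3. Compound taken from 5 mg/mL DMSO stock and diluted to 100 μg/mL final in PBS/EtOH, then incubated 10 h at 25 °C. Acceptor concentration measured by UV at five wavelengths, four wells, at least three runs; Pe calculated by equation.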
Background: The PAMPA barrier holds no transporters, so it reflects passive diffusion.

The target in a further series is Acetylcholinesterase (Electrophorus electricus, UniProt O42275). The series is described as follows: Inhibition of electric eel AChE using acetylthiocholine chloride as substrate preincubated for 15 mins followed by substrate addition measured every 1 min by Ellman's method. Put shortly:
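Ellman method in 0.1 M potassium phosphate buffer, pH 8.0, 1 mL assay containing DTNB and thiocholine substrate (each 50 μL of 0.01 M stock). Enzyme (AChE stock 2.0 units/mL) preincubated with compound 15 min at 37 °C, then substrate added. A412 read at 1 min intervals at 37 °C. Each concentration in triplicate. IC50 from at least three experiments.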
For orientation: DTNB colorimetry detects thiols as they appear.

Series [5] deals with T1, Amyloid-beta precursor protein. The series is described as follows: Induction of disaggregation of self-mediated amyloid beta (1 to 42) fibril (unknown origin) at 25 uM after 24 hrs by thioflavin T fluorescence assay relative to control.
For series [6] the target is unchanged. Briefly: Inhibition of Cu2+-induced amyloid beta (1 to 42) aggregation (unknown origin) at 50 uM after 24 hrs by thioflavin T fluorescence assay relative to untreated control. Put shortly: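 Aβ1−42 (25 μM final) in 20 μM HEPES pH 6.6, 150 μM NaCl, with Cu2+ (25 μM final) and compound (50 μM final). Incubated at 37 °C for 24 h, then diluted into 50 mM glycine−NaOH pH 8.0 with 5 μM ThT. Fluorescence read at ex 450/em 485 nm after 5 min; inhibition calculated as (1 − IFi/IFc) × 100 after background subtraction.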

The target is the same in series [7]. Briefly: Induction of disaggregation of self-mediated amyloid beta (1 to 42) fibril (unknown origin) at 25 uM after 24 hrs by transmission electron microscopic analysis.
For series [8] the target is unchanged. The series is described as follows: Induction of disaggregation of Cu2+-induced amyloid beta (1 to 42) fibril (unknown origin) at 50 uM after 24 hrs by thioflavin T fluorescence assay relative to control. The gist of the method:
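Aβ1−42 (25 μM final) in 20 μM HEPES pH 6.6, 150 μM NaCl, preincubated with Cu2+ (25 μM) for 24 h at 37 °C. Compound (50 μM final) then added for another 24 h at 37 °C. Sample diluted into 50 mM glycine−NaOH pH 8.0 with 5 μM ThT; fluorescence read after 5 min at ex 450/em 485 nm.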

A short description of series [9]: Metal chelating activity of the compound assessed as Fe3+ complex formation at 20 uM after 30 mins by UV-vis spectrometry. It is filed as functional.
Series [10] can be described thus: Metal chelating activity of the compound assessed as Cu2+ complex formation by Job's method. It is filed as functional. Put shortly: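 Job's method: solutions held at constant total compound + CuSO4 concentration with varied mole fraction, in ethanol/HEPES buffer pH 7.4. UV absorbance change plotted against mole fraction; stoichiometry taken from the intersection of the straight lines.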

Series [11] is described as follows: Metal chelating activity of the compound assessed as Zn2+ complex formation at 20 uM after 30 mins by UV-vis spectrometry. The format is functional. Put shortly:
(§1)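 Absorption spectra of compound (20 μM final) alone or with metal salt (40 μM final; CuSO4, FeSO4 or ZnCl2) after 30 min in 20% ethanol/buffer (20 mM HEPES, 150 mM NaCl, pH 7.4). Recorded at room temperature by UV−vis.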

The subject of a further series is SH-SY5Y. Briefly: Antioxidant activity in human SH-SY5Y cells assessed as decrease in t-BuOOH-induced intracellular ROS production at 2.5 to 10 uM incubated for 24 hrs prior to t-BuOOH challenge measured after 30 mins by DCFHDA-based fluorescence assay. The format is functional, cell-based. The gist of the method:
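SH-SY5Y cells (DMEM, 10% FCS, 37 °C, 5% CO2) seeded 1 × 10^4/well and grown 24 h. Compound added for 24 h; Trolox control at 5, 10, 20 μM. Cells are then washed, loaded with 5 μM DCFH-DA in PBS for 30 min, and challenged with 0.1 mM t-BuOOH for 30 min. Fluorescence read at ex 485/em 535 nm. Result is % of control by formula; three independent experiments in sextuplicate.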

Series [12] can be described thus: Metal chelating activity of the compound assessed as Cu2+ complex formation at 20 uM after 30 mins by UV-vis spectrometry. The format is functional. The gist of the method: as §1
Series [13] concerns the target T1, Amyloid-beta precursor protein. Briefly: Induction of disaggregation of Cu2+-induced amyloid beta (1 to 42) fibril (unknown origin) at 50 uM after 24 hrs by transmission electron microscopic analysis. Put shortly: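 Cu2+-induced fibrils formed from Aβ1−42 (25 μM) with Cu2+ (25 μM) at 37 °C for 24 h in HEPES pH 6.6/NaCl, then treated with compound (50 μM) at 37 °C for 24 h. Aliquots placed on carbon-coated grid for 2 min, stained with 1% uranyl acetate for 2 min, and imaged by TEM.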

Series [14] shares this target. The series is described as follows: Inhibition of Cu2+-induced amyloid beta (1 to 42) aggregation (unknown origin) at 50 uM after 24 hrs by transmission electron microscopic analysis. The gist of the method:
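Aβ1−42 (25 μM) with Cu2+ (25 μM) and compound (50 μM) in HEPES pH 6.6/150 μM NaCl, incubated at 37 °C for 24 h. Aliquots put on carbon-coated grid for 2 min, stained with 1% uranyl acetate for 2 min, and imaged by TEM.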

The target is the same in series [15]. Briefly: Inhibition of amyloid beta (1 to 42) fibril formation (unknown origin) at 20 uM after 24 hrs by transmission electron microscopic analysis. The gist of the method:
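Aβ1−42 (25 μM) incubated with compound (20 μM) at 37 °C for 24 h in 10 mM phosphate pH 7.4. Grid loaded for 2 min, stained with 1% uranyl acetate for 2 min, and imaged by TEM.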

Series [16] can be described thus: Metal chelating activity of the compound assessed as Fe2+ complex formation at 20 uM after 30 mins by UV-vis spectrometry. The format is functional. Put shortly: as §1

T1 sequence (P05067 whole entry): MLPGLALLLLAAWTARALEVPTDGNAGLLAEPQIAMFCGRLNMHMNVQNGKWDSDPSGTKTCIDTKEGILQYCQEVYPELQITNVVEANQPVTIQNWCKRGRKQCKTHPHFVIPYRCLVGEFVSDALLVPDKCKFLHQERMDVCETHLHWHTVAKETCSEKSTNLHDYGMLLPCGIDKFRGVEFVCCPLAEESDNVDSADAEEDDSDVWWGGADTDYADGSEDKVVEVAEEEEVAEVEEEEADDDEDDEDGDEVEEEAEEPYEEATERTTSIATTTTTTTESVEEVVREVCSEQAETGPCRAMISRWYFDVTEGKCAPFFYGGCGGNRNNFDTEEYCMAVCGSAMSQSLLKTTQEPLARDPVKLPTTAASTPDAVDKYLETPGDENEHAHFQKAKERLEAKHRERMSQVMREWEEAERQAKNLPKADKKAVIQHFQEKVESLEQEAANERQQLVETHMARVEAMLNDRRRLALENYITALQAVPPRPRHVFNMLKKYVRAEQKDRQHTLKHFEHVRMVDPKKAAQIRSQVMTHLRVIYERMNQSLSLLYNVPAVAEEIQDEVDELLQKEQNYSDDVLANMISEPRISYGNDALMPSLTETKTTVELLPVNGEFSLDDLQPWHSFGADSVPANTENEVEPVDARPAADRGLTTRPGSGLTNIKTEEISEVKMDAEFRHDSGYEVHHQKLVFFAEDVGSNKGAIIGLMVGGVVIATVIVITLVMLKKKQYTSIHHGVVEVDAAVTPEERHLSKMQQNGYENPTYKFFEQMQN
Sequence of Acetylcholinesterase (O42275 whole entry): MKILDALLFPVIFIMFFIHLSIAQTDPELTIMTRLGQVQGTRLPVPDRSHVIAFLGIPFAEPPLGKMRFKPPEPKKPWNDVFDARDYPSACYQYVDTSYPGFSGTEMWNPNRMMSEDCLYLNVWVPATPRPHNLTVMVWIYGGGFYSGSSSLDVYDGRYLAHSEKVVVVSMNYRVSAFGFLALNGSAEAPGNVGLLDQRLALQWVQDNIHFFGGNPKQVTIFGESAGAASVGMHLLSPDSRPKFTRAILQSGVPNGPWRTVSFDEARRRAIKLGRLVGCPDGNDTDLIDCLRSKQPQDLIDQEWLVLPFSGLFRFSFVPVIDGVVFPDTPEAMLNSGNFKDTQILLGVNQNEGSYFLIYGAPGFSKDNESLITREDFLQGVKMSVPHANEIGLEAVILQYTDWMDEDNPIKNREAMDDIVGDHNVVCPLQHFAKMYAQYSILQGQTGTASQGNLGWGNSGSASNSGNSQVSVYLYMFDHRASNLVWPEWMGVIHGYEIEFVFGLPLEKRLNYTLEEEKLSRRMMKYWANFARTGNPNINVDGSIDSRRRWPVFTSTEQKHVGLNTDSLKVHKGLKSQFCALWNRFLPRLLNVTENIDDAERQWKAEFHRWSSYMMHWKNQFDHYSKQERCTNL

Usually inhibition stands for the percentage by which the read-out fell short of the control. The pIC50 is the IC50 on a negative log10 scale, so that one unit is a factor of ten. The low end stands for a large IC50, the high end for a small IC50. In the case of `Oc1cc(O)cc(/C=C/c2ccc(NCc3cccc(O)c3O)cc2)c1`, the inhibition in series [1] stood at 78.8%. Further, in [2], the Activity worked out at 3.26 equiv. The compound also had a pIC50 in series [3] of 5.10.
Compound `COc1cc(/C=C/c2ccc(NCc3cc([N+](=O)[O-])ccc3O)cc2)cc(OC)c1` returned an inhibition in [1] of 46.5%. For the same compound, the Activity in series [2] turned out to be 2.51 equiv.
As for `COc1ccc(/C=C/c2ccc(NCc3cc(N(C)C)ccc3O)cc2)cc1`, the inhibition in series [1] was 71.2%. Further, the Activity in series [2] was 2.37 equiv. Also, in series [3], the pIC50 is 4.91.
For `COc1cc(/C=C/c2ccc(NCc3cc[nH]c3)cc2)cc(OC)c1`, the inhibition in series [1] was found to be 13.6%. In addition, the Activity in series [2] came out at 3.51 equiv.
Taken in the same sequence, the figures for `COc1cc(/C=C/c2ccc(NCc3ccc(OC)cc3O)cc2)cc(OC)c1` were 3.98% and 3.32 equiv.
Turning to `COc1cc(/C=C/c2ccc(NCc3cc(N(C)C)ccc3O)cc2)cc(OC)c1.Cl`, the Papp at 10 h, 100 ug/mL in [4] came to 7.13 ×10⁻⁶ cm/s.
In [1], `COc1cc(/C=C/c2ccc(NCc3cc(Cl)ccc3O)cc2)cc(OC)c1` displayed an inhibition of 31.3%. In series [2], the Activity amounted to 4.12 equiv.
In [1], `COc1cc(/C=C/c2ccc(NCc3cc(NCC(C)C)ccc3O)cc2)cc(OC)c1` had an inhibition of 67%. In series [2], the Activity was found to be 4.51 equiv. Further, in series [3], the pIC50 is 4.99.
Turning to `C#CCN[C@@H]1CCc2ccc(OC(=O)N(C)CC)cc21` [LADOSTIGIL], at Acetylcholinesterase, the pIC50 is 4.30.
In [1], `Oc1cc(O)cc(/C=C/c2ccc(NCc3ccccc3O)cc2)c1` gave an inhibition of 68.1%. For the same compound, in series [2], the Activity came out at 6.27 equiv. Moreover, in series [3], the pIC50 was 4.99.
As for `COc1cc(/C=C/c2ccc(NCc3c[nH]c4ccccc34)cc2)cc(OC)c1`, the inhibition in [1] was 24.1%. The Activity in series [2] was 3.67 equiv.
Compound `CN(C)c1ccc(/C=C/c2ccc(NCc3cc(N(C)C)ccc3O)cc2)cc1` registered an inhibition in series [1] of 69.1%. Besides, the Activity in series [2] came to 3.86 equiv. Further, in series [3], the pIC50 was 4.97.
The compound `COc1cc(/C=C/c2ccc(NCc3cccc(OC)c3O)cc2)cc(OC)c1` showed an inhibition in series [1] of 18.1%. Also, the Activity in series [2] came to 4.54 equiv.
Take `Oc1ccc(/C=C/c2cc(O)cc(O)c2)cc1`: the Activity amounted to 61% in [5] and 86.4% in [8]. The inhibition in [6] stood at 78.9%; in [1], 69.7%. Besides, in [7], the result was Active.
In [1], `COc1cc(/C=C/c2ccc(NCc3ccccc3N(C)C)cc2)cc(OC)c1` returned an inhibition of 7.17%. Also, in [2], the Activity was 5.87 equiv.
In the case of `O=[N+]([O-])c1ccc(O)c(CNc2ccc(/C=C/c3cc(O)cc(O)c3)cc2)c1`, the inhibition in series [1] was 71.5%. Also, in series [2], the Activity came to 4.23 equiv. Besides, the pIC50 in series [3] was 5.15.
Taken in the same sequence, the figures for `CN(C)c1ccccc1CNc1ccc(/C=C/c2cc(O)cc(O)c2)cc1` were 62.4%, 3.57 equiv and 4.85.
Consider `COc1cc(/C=C/c2ccc(NCc3ccccc3O)cc2)cc(OC)c1`, for which, in [1], the inhibition was 20.7%. For the same compound, the Activity in series [2] came out at 3.67 equiv.
For `Oc1c(I)cc(Cl)c2cccnc12`, the Activity turned out to be 16.5% in series [5] and 41% in [8]. The inhibition in series [6] worked out at 70.9%; in series [1] it was 37.8%. Moreover, in [7], the result was Active.
On to `COc1cc(/C=C/c2ccc(NCc3ccccc3OC)cc2)cc(OC)c1`, for which the inhibition in series [1] was 6.9%. Further, the Activity in series [2] is 3.67 equiv.
As for `CN(C)c1ccc(O)c(CNc2ccc(/C=C/c3cc(O)cc(O)c3)cc2)c1.Cl`, the Papp at 10 h, 100 ug/mL in series [4] was 2.55 ×10⁻⁶ cm/s.
The compound `CCCNc1ccc(O)c(CNc2ccc(/C=C/c3cc(OC)cc(OC)c3)cc2)c1` had an inhibition in [1] of 62.5%. The Activity in [2] came to 2.91 equiv. The compound also had a pIC50 in series [3] of 4.88.
As for `CN(C)c1ccc(O)c(CNc2ccc(/C=C/c3cc(O)cc(O)c3)cc2)c1`, the results for the Activity in [5], in series [2] and in [8] were 82%, 4.7 equiv and 85.9%, respectively. In addition, the inhibition was 94.2% in series [6] and 78.1% in series [1]. Besides, the result (in [9]; in [7]; in series [10]; in series [11]; in the series with SH-SY5Y; in series [12]) was Active. Moreover, the result in series [13] and in series [16] was Active. Besides, the inhibition entry in series [14] and in [15] was “Active” throughout.
`COc1cc(/C=C/c2ccc(NCc3cc(N(C)C)ccc3O)cc2)cc(OC)c1`: the Activity was determined as 67% in series [5], 4.72 equiv in series [2] and 88.8% in series [8]. Moreover, the inhibition came out at 87.5% in [6] and 79.5% in series [1]. The result (in [9]; in series [7]; in series [10]; in series [11]; with SH-SY5Y; in series [12]) was Active. The result in series [13] and in series [16] was Active. The inhibition result in [14] and in [15] was “Active” each time.
Consider `COc1cc(/C=C/c2ccc(NCc3cc(NC(C)C)ccc3O)cc2)cc(OC)c1`, for which, in [1], the inhibition was found to be 50.2%. Moreover, in series [2], the Activity worked out at 2.73 equiv. The pIC50 in series [3] was 4.74.
